Assay results from ChEMBL document CHEMBL2021780, “Antineoplastic agents. 548. Synthesis of iodo- and diiodocombstatin phosphate prodrugs” (J Nat Prod, 2012).
≈ marks a conversion by molar mass, not a printed value. Calls of active or inactive are those of the source. The calls are words filed in the database; no cut-off is given here.

Experiments:
P388 = assay: Growth inhibition of mouse P388 cells after 48 hrs by Z1 Beckman/Coulter particle counter analysis; assay type: functional; settings: P388, 48 h, read-out: ED50 (the source's name)
Method in brief: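 Mouse P388 leukemia cells were incubated 24 h in 10% horse serum/Fisher medium, then exposed 48 h to serial compound dilutions. ED50 was calculated from cell counts on a Coulter Z1 particle counter.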

BXPC-3 = assay: Growth inhibition of human BxPC3 cells after 48 hrs by sulforhodamine B assay; assay type: functional; settings: BXPC-3, 48 h
Method in brief: (§1)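 NCI sulforhodamine B assay. Cells were seeded in 5% FBS/RPMI-1640 and incubated 24 h. Serial compound dilutions were then added for 48 h. Cells were fixed with trichloroacetic acid, stained with SRB and read by microplate reader. GI50 is the concentration giving 50% reduction in net protein increase, calculated from optical density data.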

MCF7 = assay: Growth inhibition of human MCF7 cells after 48 hrs by sulforhodamine B assay; assay type: functional; settings: MCF7, 48 h; method in brief: as §1
SF-268 = assay: Growth inhibition of human SF268 cells after 48 hrs by sulforhodamine B assay; assay type: functional; settings: SF-268, 48 h; method in brief: as §1
NCI-H460 = assay: Growth inhibition of human NCI-H460 cells after 48 hrs by sulforhodamine B assay; assay type: functional; settings: NCI-H460, 48 h; method in brief: as §1
KM-20L2 = assay: Growth inhibition of human KM20L2 cells after 48 hrs by sulforhodamine B assay; assay type: functional; settings: KM-20L2, 48 h; method in brief: as §1
DU-145 = assay: Growth inhibition of human DU145 cells after 48 hrs by sulforhodamine B assay; assay type: functional; settings: DU-145, 48 h; method in brief: as §1
[1] = Growth inhibition of human KAT4 cells after 48 hrs by sulforhodamine B assay; assay type: functional; settings: KAT-4, 48 h
SW-1736 = assay: Growth inhibition of human SW1736 cells after 48 hrs by sulforhodamine B assay; assay type: functional; settings: SW-1736, 48 h
HUVEC [2] = assay: Antiangiogenic activity in HUVEC assessed as cell growth inhibition after 48 hrs by sulforhodamine B assay; assay type: functional, cell-based; settings: Homo sapiens
Method in brief: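 HUVECs were grown in EGM-2 medium and tested with the standard SRB growth assay following NCI Developmental Therapeutics Program Matrigel antiangiogenesis protocols. IC50 (concentration causing 50% inhibition) was calculated from plotted data.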

HUVEC [3] = assay: Antiangiogenic activity in HUVEC assessed as reduction of cord length at 0.01 ug/ml after 24 hrs by matrigel assay relative to control; assay type: functional
Method in brief: (§2)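 Commercial HUVECs grown in EGM-2 were seeded at 2 × 10⁵ cells/mL onto Matrigel, which had been polymerized 15 min at rt and then 30 min at 37 °C, per NCI DTP protocol. Compound was added and cells were incubated 24 h, then imaged by inverted microscopy. Cord length and junction number were scored against untreated control on a scale from − (none) to +++ (same as control), with ++ = 50% of control.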

HUVEC [4] = assay: Antiangiogenic activity in HUVEC assessed as reduction of cord length at 0.001 ug/ml after 24 hrs by matrigel assay relative to control; assay type: functional; settings: Homo sapiens; method in brief: as §2
HUVEC [5] = assay: Antiangiogenic activity in HUVEC assessed as reduction of cord length at 0.0001 ug/ml after 24 hrs by matrigel assay relative to control; assay type: functional, Homo sapiens; design: scale not given: the % may be the effect or the level left
Method in brief: (§3)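 Matrigel was polymerised in wells (15 min rt, then 30 min 37 °C). HUVECs (2 × 10⁵ cells/mL) were added with compound and incubated 24 h, then imaged by inverted microscope. Cord length and junction number were scored semi-quantitatively versus untreated control (− none to +++ same as control).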

HUVEC [6] = assay: Antiangiogenic activity in HUVEC assessed as reduction of number of junctions at 0.01 ug/ml after 24 hrs by matrigel assay relative to control; assay type: functional; method in brief: as §2
HUVEC [7] = assay: Antiangiogenic activity in HUVEC assessed as reduction of number of junctions at 0.001 ug/ml after 24 hrs by matrigel assay relative to control; assay type: functional; settings: Homo sapiens; method in brief: as §2
HUVEC [8] = assay: Antiangiogenic activity in HUVEC assessed as reduction of number of junctions at 0.0001 ug/ml after 24 hrs by matrigel assay relative to control; assay type: functional, Homo sapiens; design: scale not given: the % may be the effect or the level left; method in brief: as §3
HUVEC [9] = assay: Antiangiogenic activity in HUVEC assessed as cell growth at 0.01 ug/ml after 24 hrs by sulforhodamine B assay relative to control; assay type: functional, Homo sapiens
HUVEC [10] = assay: Antiangiogenic activity in HUVEC assessed as cell growth at 0.001 ug/ml after 24 hrs by sulforhodamine B assay relative to control; assay type: functional, Homo sapiens; settings: for growth at 0.001 µg/mL: Homo sapiens, HUVEC, 24 h, read-out: Activity
HUVEC [11] = assay: Antiangiogenic activity in HUVEC assessed as cell growth at 0.0001 ug/ml after 24 hrs by sulforhodamine B assay relative to control; assay type: functional, Homo sapiens; settings: Homo sapiens, HUVEC, 24 h; read-out: Activity
HUVEC [12] = assay: Antiangiogenic activity in HUVEC assessed as cell growth at 0.00001 ug/ml after 24 hrs by sulforhodamine B assay relative to control; assay type: functional; settings: Homo sapiens, read-out: Activity
[13] = Inhibition of purified tubulin assembly after 20 mins
Method in brief: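 Purified tubulin at 10 μM in 0.8 M monosodium glutamate (pH 6.6), 0.4 mM GTP and 4% (v/v) DMSO, with varying compound concentrations. Extent of assembly was measured after 20 min at 30 °C.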

[14] = Displacement of [3H]colchicine from tubulin at 1 uM after 10 mins
Method in brief: (§4)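 [³H]colchicine binding: 1.0 μM tubulin with 5.0 μM [³H]colchicine and compound, incubated 10 min at 37 °C. The tubulin–colchicine complex was separated from unbound label by retention on DEAE-cellulose filters. Result is inhibition of radiolabel binding.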

[15] = Displacement of [3H]colchicine from tubulin at 10 uM after 10 mins; method in brief: as §4
Micrococcus luteus = assay: Antibacterial activity against Micrococcus luteus Presque Isle 456 by broth microdilution method; assay type: functional
Method in brief: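 Broth microdilution per NCCLS bacterial (M7-A5) and yeast standards. Compounds were reconstituted in sterile DMSO and diluted in the appropriate medium just before testing. MIC is the lowest concentration giving complete inhibition of visible growth (optically clear). Assays were repeated on separate days.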

Cryptococcus neoformans = assay: Antifungal activity against Cryptococcus neoformans ATCC 90112 by broth microdilution method
HUVEC [16] = assay: Antiangiogenic activity in HUVEC assessed as reduction of cord length at 0.00001 ug/ml after 24 hrs by matrigel assay relative to control; assay type: functional, cell-based; settings: Homo sapiens; method in brief: as §2
HUVEC [17] = assay: Antiangiogenic activity in HUVEC assessed as reduction of cord length at 0.1 ug/ml after 24 hrs by matrigel assay relative to control; assay type: functional, cell-based; settings: Homo sapiens; method in brief: as §2
HUVEC [18] = assay: Antiangiogenic activity in HUVEC assessed as reduction of number of junctions at 0.00001 ug/ml after 24 hrs by matrigel assay relative to control; assay type: functional, cell-based; settings: Homo sapiens; method in brief: as §2
HUVEC [19] = assay: Antiangiogenic activity in HUVEC assessed as reduction of number of junctions at 0.1 ug/ml after 24 hrs by matrigel assay relative to control; assay type: functional, cell-based; settings: Homo sapiens; method in brief: as §2
[20] = Solubility of the compound in water; assay type: physicochemical; settings: buffer
Method in brief: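 Solubility expressed as amount dissolving in 1 mL H₂O at 25 °C.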

HUVEC [21] = assay: Antiangiogenic activity in HUVEC assessed as cell growth at 0.1 ug/ml after 24 hrs by sulforhodamine B assay relative to control; assay type: functional, Homo sapiens
HUVEC [22] = assay: Antiangiogenic activity in HUVEC assessed as cell growth at 1 ug/ml after 24 hrs by sulforhodamine B assay relative to control; assay type: functional; settings: Homo sapiens, read-out: Activity
Neisseria gonorrhoeae = assay: Antibacterial activity against Neisseria gonorrhoeae ATCC 49226 by broth microdilution method; assay type: functional
Method in brief: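 Broth microdilution followed NCCLS standard methods. Compounds were reconstituted in sterile DMSO and diluted in the appropriate medium immediately before testing. MIC was taken as the lowest concentration giving no visible growth (optically clear). Assays were repeated on separate days.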

SK-N-SH = assay: Growth inhibition of human SK-N-SH cells after 48 hrs by sulforhodamine B assay; assay type: functional; method in brief: as §1
SK-N-AS = assay: Growth inhibition of human SK-N-AS cells after 48 hrs by sulforhodamine B assay; assay type: functional; method in brief: as §1
IMR-32 = assay: Growth inhibition of human IMR32 cells after 48 hrs by sulforhodamine B assay; assay type: functional; settings: IMR-32, 48 h; method in brief: as §1

Structure (SMILES)	EC50 (P388) [ng/mL]	GI50 (BXPC-3) [ng/mL]	GI50 (MCF7) [ng/mL]	GI50 (SF-268) [ng/mL]	GI50 (NCI-H460) [ng/mL]	GI50 (KM-20L2) [ng/mL]	GI50 (DU-145) [ng/mL]	GI50 [1] [ng/mL]	GI50 (SW-1736) [ng/mL]	IC50 (HUVEC [2]) [ng/mL]	Activity (HUVEC [3]; Homo sapiens)	Activity (HUVEC [4])	Activity (HUVEC [6]; Homo sapiens)	Activity (HUVEC [7])	growth at 0.001 µg/mL (HUVEC [10]) [%]	growth at 0.0001 µg/mL (HUVEC [11]) [%]	IC50 [13] [µM]	solubility [20] [mg/mL]	Activity (HUVEC [3]) [%]	Activity (HUVEC [6]) [%]	other results
COc1ccc(/C=C\c2cc(I)c(OC)c(OC)c2)cc1O [IODOCOMBSTATIN]	2 (≈ 4.85 nM)	48 (≈ 116 nM)	0.22 (≈ 0.534 nM)	0.18 (≈ 0.437 nM)	0.29 (≈ 0.704 nM)	328 (≈ 796 nM)	0.18 (≈ 0.437 nM)	89 (≈ 216 nM)	2200 (≈ 5340 nM)	0.04 (≈ 0.097 nM)	Active	Active	Active	Active	14	18	2.5				Activity (HUVEC [5]): 75%; Activity (HUVEC [8]): 75%; growth at 0.01 µg/mL (HUVEC [9]; Homo sapiens, HUVEC, 24 h, read-out: Activity): 14%; growth at 10 pg/mL (HUVEC [12]): 90%; inhibition [14]: 78%; inhibition [15]: 100%; MIC (Micrococcus luteus): 2000 ng/mL (≈ 4850 nM); MIC (Cryptococcus neoformans): 64000 ng/mL (≈ 155000 nM)
COc1ccc(/C=C\c2cc(I)c(OC)c(OC)c2)cc1OP(=O)(O)O											Active	Active	Active	Active							Activity (HUVEC [5]; Homo sapiens): inactive; Activity (HUVEC [16]): inactive; Activity (HUVEC [17]): Active; Activity (HUVEC [8]; Homo sapiens): inactive; Activity (HUVEC [18]): inactive; Activity (HUVEC [19]): Active
COc1ccc(/C=C\c2cc(I)c(OC)c(I)c2)cc1OP(=O)([O-])[O-].[Na+].[Na+]	30	> 1000	66		327	> 1000	242			51							> 40	2	75	75	Activity (HUVEC [9]): >100%; Activity (HUVEC [10]): >100%; Activity (HUVEC [21]): -2%; growth at 1 µg/mL (HUVEC [22]): -7%; MIC (Neisseria gonorrhoeae): 32000 ng/mL
COc1ccc(/C=C\c2cc(I)c(OC)c(I)c2)cc1OP(=O)([O-])[O-].[K+].[K+]	3.4	440	50	53	46		28	380	> 10000	4.9					88	96		22	75	75	GI50 (SK-N-SH): 7.5 ng/mL; GI50 (SK-N-AS): 2 ng/mL; GI50 (IMR-32): 81 ng/mL; Activity (HUVEC [9]): 33%; Activity (HUVEC [21]): 15%; MIC (Neisseria gonorrhoeae): < 500 ng/mL
